Experiments:
Adrenergic receptor beta = Adrenergic receptor beta (Rattus norvegicus, UniProt P18090+P10608+P26255); assay: Antagonism of Beta adrenergic receptor in the isolated rat uterus; format: functional, tissue-based
Histamine H2 receptor = Histamine H2 receptor (Cavia porcellus, UniProt P47747); assay: Competitive antagonism of Histamine H2 receptor in the isolated guinea pig atrium; format: functional, tissue-based, Cardiac atrium; conditions: read-out: pA2 (converted)
Method in brief: (§1)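 Isolated guinea pig right atrium; antagonism of the positive chronotropic response to histamine. Apparent KB from the Furchgott method: KB = antagonist concentration/(dose ratio − 1), using a single antagonist concentration that gave parallel dose-response shifts without lowering the maximum. Values are means of three to five preparations per antagonist.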

Histamine H1 receptor = Histamine H1 receptor (Cavia porcellus, UniProt P31389); assay: Antagonism of Histamine H1 receptor in the isolated guinea pig ileum; format: functional, tissue-based; conditions: read-out: pA2 (converted)
Sequence of Histamine H1 receptor (P31389 whole entry): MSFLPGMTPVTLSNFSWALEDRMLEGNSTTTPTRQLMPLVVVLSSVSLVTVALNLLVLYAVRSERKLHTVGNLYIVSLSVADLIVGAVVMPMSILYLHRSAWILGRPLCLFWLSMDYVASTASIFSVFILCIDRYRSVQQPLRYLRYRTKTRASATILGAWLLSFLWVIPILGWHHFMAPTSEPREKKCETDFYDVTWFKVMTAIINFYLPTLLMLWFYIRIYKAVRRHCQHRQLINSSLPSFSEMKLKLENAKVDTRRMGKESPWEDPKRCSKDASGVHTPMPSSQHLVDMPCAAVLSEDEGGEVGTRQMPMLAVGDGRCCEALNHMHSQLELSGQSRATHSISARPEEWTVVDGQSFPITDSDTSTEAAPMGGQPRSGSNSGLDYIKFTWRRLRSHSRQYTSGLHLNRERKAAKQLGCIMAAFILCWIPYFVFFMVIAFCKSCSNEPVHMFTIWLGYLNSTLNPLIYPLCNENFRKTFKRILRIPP
Method in brief: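 Isolated guinea pig ileum; contractile responses to histamine (H1) or methacholine (muscarinic) were tested for blockade.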

Cavia porcellus = organism: Cavia porcellus; assay: Antagonism of the positive chronotropic action of histamine in the isolated guinea pig atrium; format: functional; conditions: Cardiac atrium; method in brief: as §1
Rattus norvegicus = organism: Rattus norvegicus; assay: Inhibition of gastric acid secretion in the pylorus-ligated rat (after 2h); format: functional; conditions: Stomach
Method in brief: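 Pylorus-ligated rat, by a modified Shay procedure. Compound given subcutaneously at no fewer than five dose levels (three in one case), with at least five rats per dose.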

[1] = Potency ratio in pylorus-ligated rat relative to cimetidine (after 2h); format: functional

Sequence of Histamine H2 receptor (P47747 whole entry): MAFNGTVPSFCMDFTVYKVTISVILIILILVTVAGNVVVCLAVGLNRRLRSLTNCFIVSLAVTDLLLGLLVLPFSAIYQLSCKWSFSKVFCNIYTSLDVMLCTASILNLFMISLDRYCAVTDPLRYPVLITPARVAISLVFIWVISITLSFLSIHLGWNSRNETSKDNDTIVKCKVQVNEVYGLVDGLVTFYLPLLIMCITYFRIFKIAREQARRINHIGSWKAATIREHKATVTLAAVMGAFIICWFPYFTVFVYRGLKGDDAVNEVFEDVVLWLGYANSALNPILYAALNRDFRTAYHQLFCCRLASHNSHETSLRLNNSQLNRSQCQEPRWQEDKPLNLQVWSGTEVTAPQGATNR

pA2 (Adrenergic receptor beta)	Kb (Histamine H2 receptor) [nM]	Kb (Histamine H1 receptor) [nM]	SMILES	Kb (Cavia porcellus) [nM]	ED50 (Rattus norvegicus) [µmol/kg]	Ratio [1]
4.3	25.1	126000	N=C(N)Nc1nc(CSCCNc2n[s+]([O-])nc2N)cs1 (centres undefined)			
			CNC1=NS(=O)(=O)N=C1NCCSCc1ccc(CN(C)C)s1	140	0.072	94
			CNC1=NS(=O)(=O)N=C1NCCSCc1[nH]cnc1C	11500	131	0.07
			CN(C)Cc1cccc(OCCCNc2n[s+]([O-])nc2N)c1 (centres undefined)	65	0.066	142
			CN/C(=N\CCSCc1nc[nH]c1C)NC#N [CIMETIDINE]	1200	9.4	

— ChEMBL document CHEMBL1122014, “1,2,5-thiadiazole 1-oxide and 1,1-dioxide derivatives. A new class of potent histamine H2-receptor antagonists” (J Med Chem, 1982)
